# In ChEMBL document CHEMBL1759935, “Pharmacokinetic optimisation of novel indole-2-carboxamide cannabinoid CB1 antagonists” (Bioorg Med Chem Lett, 2011):
# Assays:
# Cannabinoid receptor 1 = Cannabinoid receptor 1 (Homo sapiens, UniProt P21554); assay: Antagonist activity against human CB1 receptor; assay type: functional
# [1] = Intrinsic clearance in human liver microsomes in presence of NADPH; assay type: ADME, Microsome
# Procedure, shortened: (§1)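 Pooled human microsomes (gut or liver) at 0.5 mg protein/mL with 1 mM NADPH, pH 7.4 (P450 pathway). Compound loss followed by LC–MS/MS in duplicate time-course incubations; intrinsic clearance given per mg protein.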
# [2] = Intrinsic clearance in human liver microsomes in presence of UGT; assay type: ADME, Microsome
# Procedure, shortened: (§2)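 UGT pathway: human gut or liver microsomes at 0.5 mg protein/mL with 2 mM UDPGA, alamethicin and 1 mM MgCl2, pH 7.1. Compound depletion measured by LC–MS/MS in duplicate time-course incubations; intrinsic clearance expressed per mg protein.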
# [3] = Intrinsic clearance in human gut microsomes in presence of UGT; assay type: ADME, Microsome; procedure, shortened: as §2
# [4] = Intrinsic clearance in human gut microsomes in presence of NADPH; assay type: ADME, Microsome; procedure, shortened: as §1
# Cannabinoid receptor 1, sequence (P21554 whole entry): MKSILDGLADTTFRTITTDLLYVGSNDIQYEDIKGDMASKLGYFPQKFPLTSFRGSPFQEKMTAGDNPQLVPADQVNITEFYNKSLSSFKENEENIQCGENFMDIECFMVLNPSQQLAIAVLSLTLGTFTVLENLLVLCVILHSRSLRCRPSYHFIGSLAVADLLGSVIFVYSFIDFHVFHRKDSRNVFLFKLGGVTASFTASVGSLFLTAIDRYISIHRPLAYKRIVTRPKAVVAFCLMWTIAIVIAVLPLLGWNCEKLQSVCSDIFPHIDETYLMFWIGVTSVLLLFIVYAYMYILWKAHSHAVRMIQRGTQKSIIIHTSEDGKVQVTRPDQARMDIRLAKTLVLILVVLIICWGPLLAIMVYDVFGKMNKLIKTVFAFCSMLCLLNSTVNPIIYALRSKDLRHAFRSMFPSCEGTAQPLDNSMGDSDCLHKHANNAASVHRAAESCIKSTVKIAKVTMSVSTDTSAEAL
Structure (SMILES),IC50 (Cannabinoid receptor 1),microsomal CLint [1],microsomal CLint [2],microsomal CLint [3],microsomal CLint [4]
CC(O)C1(CNC(=O)c2cc3cc(C#N)ccc3n2Cc2cccc(OC(F)(F)F)c2)CCCC1 (stereo not given),5.13 nM,505 µL/min/mg,9 µL/min/mg,< 6 µL/min/mg,99 µL/min/mg
COc1ccc(Br)cc1Cn1c(C(=O)NCC(C)(C)CO)cc2cc(C#N)ccc21,0.776 nM,104 µL/min/mg,23 µL/min/mg,94 µL/min/mg,< 6 µL/min/mg
COc1ccc(C)cc1Cn1c(C(=O)NCC(C)(C)CO)cc2cc(C#N)ccc21,0.759 nM,191 µL/min/mg,23 µL/min/mg,64 µL/min/mg,< 6 µL/min/mg
Cc1ccc(C(F)(F)F)cc1Cn1c(C(=O)NCC(C)(C)CO)cc2cc(C#N)ccc21,0.513 nM,180 µL/min/mg,16 µL/min/mg,102 µL/min/mg,< 6 µL/min/mg
Cc1ccc(Cl)cc1Cn1c(C(=O)NCC(C)(C)CO)cc2cc(C#N)ccc21,0.575 nM,119 µL/min/mg,23 µL/min/mg,124 µL/min/mg,< 6 µL/min/mg
Cc1ccc(C)c(Cn2c(C(=O)NCC(C)(C)CO)cc3cc(C#N)ccc32)c1,0.631 nM,257 µL/min/mg,29 µL/min/mg,124 µL/min/mg,< 6 µL/min/mg
CCCOc1cccc(Cn2c(C(=O)NCC(C)(C)CO)cc3cc(C#N)ccc32)c1,1.55 nM,156 µL/min/mg,10 µL/min/mg,45 µL/min/mg,13 µL/min/mg
COc1ccc(OC(F)(F)F)cc1Cn1c(C(=O)NCC2(CO)CC2)cc2cc(C#N)ccc21,5.13 nM,139 µL/min/mg,18 µL/min/mg,51 µL/min/mg,< 6 µL/min/mg
COc1ccc(C(F)(F)F)cc1Cn1c(C(=O)NCC2(CO)CC2)cc2cc(C#N)ccc21,1.32 nM,155 µL/min/mg,7 µL/min/mg,49 µL/min/mg,< 6 µL/min/mg
COc1ccc(C(C)(C)C)cc1Cn1c(C(=O)NCC2(CO)CC2)cc2cc(C#N)ccc21,1.48 nM,188 µL/min/mg,< 6 µL/min/mg,26 µL/min/mg,< 6 µL/min/mg
COc1ccc(Cl)cc1Cn1c(C(=O)NCC2(CO)CCC2)cc2cc(C#N)ccc21,2.57 nM,196 µL/min/mg,34 µL/min/mg,179 µL/min/mg,< 6 µL/min/mg
Cc1ccc(F)cc1Cn1c(C(=O)NCC2(CO)CCC2)cc2cc(C#N)ccc21,4.9 nM,190 µL/min/mg,49 µL/min/mg,175 µL/min/mg,< 6 µL/min/mg
CC(O)CCNC(=O)c1cc2cc(C#N)ccc2n1Cc1cccc(OC(F)(F)F)c1 (stereo not given),8.91 nM,113 µL/min/mg,< 6 µL/min/mg,< 6 µL/min/mg,< 6 µL/min/mg
N#Cc1ccc2c(c1)cc(C(=O)NCCC(O)C(F)(F)F)n2Cc1cccc(OC(F)(F)F)c1 (stereo not given),8.13 nM,59 µL/min/mg,31 µL/min/mg,< 6 µL/min/mg,26 µL/min/mg
N#Cc1ccc2c(c1)cc(C(=O)NCCC(O)(C(F)(F)F)C(F)(F)F)n2Cc1cccc(OC(F)(F)F)c1,6.03 nM,20 µL/min/mg,24 µL/min/mg,< 6 µL/min/mg,< 6 µL/min/mg
COc1ccc(C(F)(F)F)cc1Cn1c(C(=O)NCCC2(O)CCC2)cc2cc(C#N)ccc21,1.48 nM,88 µL/min/mg,< 6 µL/min/mg,< 6 µL/min/mg,< 6 µL/min/mg
N#Cc1ccc2c(c1)cc(C(=O)NCCC1(O)CCC1)n2Cc1cccc(OC(F)(F)F)c1,2.63 nM,78 µL/min/mg,< 6 µL/min/mg,< 6 µL/min/mg,< 6 µL/min/mg
COc1ccc(Br)cc1Cn1c(C(=O)NCCCO)cc2cc(C#N)ccc21,9.33 nM,41 µL/min/mg,< 6 µL/min/mg,< 6 µL/min/mg,< 6 µL/min/mg
